ChEMBL document CHEMBL1130049, “Synthesis and oral efficacy of a 4-(butylethylamino)pyrrolo[2,3-d]pyrimidine: a centrally active corticotropin-releasing factor1 receptor antagonist” (J Med Chem, 1997)

Columns and labels:
[1] = target: Corticotropin-releasing factor receptor 2 (Rattus norvegicus, UniProt P47866); assay: Inhibition of binding of [125I]-Tyr0-sauvagine to Corticotropin releasing hormone receptor 2 (CRF2)
[2] = Plasma clearance in rat; type: ADME, organism-based
Method in brief: (§1)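 Male Sprague-Dawley rats (300–350 g) had jugular cannulae placed under pentobarbital the day before dosing. Groups of n = 4 got 5 mg/kg iv bolus (DMSO/emulphor/saline 5:5:90) or 10 mg/kg po (DMSO/emulphor/water 5:5:90). Serial plasma was taken to 24 h (iv) or 8 h (po) and assayed by HPLC-UV at 300 nm. AUC was by linear trapezoid, CL = dose/AUC, Vdss = CL×MRT, and F from dose-normalised po/iv AUC.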

[3] = Oral bioavailability in rat; type: ADME, organism-based; details: in vivo, read-out: Bioavailabiility; method in brief: as §1
Rattus norvegicus [4] = species: Rattus norvegicus; assay: Half life in rat; type: ADME, organism-based; details: in vivo; method in brief: as §1
[5] = Maximal plasma concentration in rat; type: ADME, organism-based; method in brief: as §1
Rattus norvegicus [6] = species: Rattus norvegicus; assay: Volume of distribution in steady state in rat; type: ADME, organism-based; details: in vivo; method in brief: as §1
[7] = target: T1, Corticotropin-releasing factor receptor 1 (Rattus norvegicus, UniProt P35353); assay: Inhibition of binding of 70 pM [125I]-Try0-o-Corticotropin-releasing Factor (CFR) to Corticotropin releasing hormone receptor 1 in Rat brain membrane; type: cell membranes
T1 sequence (P35353 whole entry): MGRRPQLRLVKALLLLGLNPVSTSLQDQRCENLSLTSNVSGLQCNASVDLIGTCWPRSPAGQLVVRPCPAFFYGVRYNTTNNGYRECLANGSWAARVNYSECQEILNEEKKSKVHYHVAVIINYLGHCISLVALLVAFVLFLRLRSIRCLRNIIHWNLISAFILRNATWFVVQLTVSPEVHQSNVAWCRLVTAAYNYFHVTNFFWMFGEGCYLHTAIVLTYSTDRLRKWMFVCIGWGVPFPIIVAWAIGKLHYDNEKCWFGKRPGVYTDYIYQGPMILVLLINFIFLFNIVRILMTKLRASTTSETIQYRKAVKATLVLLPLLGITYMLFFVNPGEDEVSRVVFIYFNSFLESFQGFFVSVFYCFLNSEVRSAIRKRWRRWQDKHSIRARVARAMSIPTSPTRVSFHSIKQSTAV

Corticotropin-releasing factor receptor 2, sequence (P47866 whole entry): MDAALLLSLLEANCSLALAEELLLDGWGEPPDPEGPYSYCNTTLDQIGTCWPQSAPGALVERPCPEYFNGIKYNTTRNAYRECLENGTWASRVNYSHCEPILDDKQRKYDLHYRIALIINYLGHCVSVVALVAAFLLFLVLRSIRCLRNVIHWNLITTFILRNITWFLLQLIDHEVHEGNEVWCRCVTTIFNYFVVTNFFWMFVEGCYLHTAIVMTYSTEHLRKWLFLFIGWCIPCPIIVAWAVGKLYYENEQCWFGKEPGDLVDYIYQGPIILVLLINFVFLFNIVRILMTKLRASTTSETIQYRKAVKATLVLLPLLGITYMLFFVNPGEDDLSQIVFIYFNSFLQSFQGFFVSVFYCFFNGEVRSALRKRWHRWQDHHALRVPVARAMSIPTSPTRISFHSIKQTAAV

Ki [1]: > 10 µM | clearance [2]: 82 mL/min/kg | bioavailability [3]: 37% | T1/2 (Rattus norvegicus [4]): 1.5 h | Cmax [5]: 367 ng/mL | Vdss (Rattus norvegicus [6]): 6.7 L/kg | IC50 [7]: 5.5 nM
SMILES: CCCCN(CC)c1nc(C)nc2c1c(C)cn2-c1c(C)cc(C)cc1C [CP-154526]
